Compounds with a hit are over-represented: about 3.7% of the library has one in this group of screens.
MDM2 E3 inh: inhibitors of human Mdm2 E3 ubiquitin ligase; AID 1230; signal enhancement, % at 5 µM; cell-based MDM2 ubiquitination luciferase reporter, 2 h; 0 = plate control, 100 = twice control, blank-subtracted; Q00987; hit rate 0.11% among 210,000;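 active means signal enhancement of 30% or more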;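 further: luminescence tracks abundance of the self-degrading MDM2-luciferase fusion protein; higher signal means inhibition of MDM2 E3 ligase activity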
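system = mammalian cells stably expressing self-ubiquitinating, self-degrading MDM2 E3–luciferase fusion | quantity = 2000 cells per well seeded | incubation = 4 h cell settling then 2 h compound exposure, 37 °C | signal = SteadyLite luminescence, 15 min reagent step | benchmarks = plate control and blank wells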
ROMK primary: modulators of human ROMK potassium channel | hit rate 2% among 130,000 | P48048 | B-score at 10 µM | Tet-inducible ROMK, thallium flux fluorescence; actives lie on both sides;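 active means signal ratio slope over the read window, or its plate-corrected B-score, at least 3 SD from the plate mean, either direction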;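 further: B-score of the F/F0 ratio slope over 7 to 12 s after thallium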
PKD1 inh: PKD1 (human) kinase inhibition | Q15139 | PKD1 kinase fluorescence polarization assay | inhibition, % (test concentration not listed) | hit rate 0.056% among 200,000 | AID 797; in the data active means inhibition above about 50%
Target sequence (Q15139 whole entry, looked up): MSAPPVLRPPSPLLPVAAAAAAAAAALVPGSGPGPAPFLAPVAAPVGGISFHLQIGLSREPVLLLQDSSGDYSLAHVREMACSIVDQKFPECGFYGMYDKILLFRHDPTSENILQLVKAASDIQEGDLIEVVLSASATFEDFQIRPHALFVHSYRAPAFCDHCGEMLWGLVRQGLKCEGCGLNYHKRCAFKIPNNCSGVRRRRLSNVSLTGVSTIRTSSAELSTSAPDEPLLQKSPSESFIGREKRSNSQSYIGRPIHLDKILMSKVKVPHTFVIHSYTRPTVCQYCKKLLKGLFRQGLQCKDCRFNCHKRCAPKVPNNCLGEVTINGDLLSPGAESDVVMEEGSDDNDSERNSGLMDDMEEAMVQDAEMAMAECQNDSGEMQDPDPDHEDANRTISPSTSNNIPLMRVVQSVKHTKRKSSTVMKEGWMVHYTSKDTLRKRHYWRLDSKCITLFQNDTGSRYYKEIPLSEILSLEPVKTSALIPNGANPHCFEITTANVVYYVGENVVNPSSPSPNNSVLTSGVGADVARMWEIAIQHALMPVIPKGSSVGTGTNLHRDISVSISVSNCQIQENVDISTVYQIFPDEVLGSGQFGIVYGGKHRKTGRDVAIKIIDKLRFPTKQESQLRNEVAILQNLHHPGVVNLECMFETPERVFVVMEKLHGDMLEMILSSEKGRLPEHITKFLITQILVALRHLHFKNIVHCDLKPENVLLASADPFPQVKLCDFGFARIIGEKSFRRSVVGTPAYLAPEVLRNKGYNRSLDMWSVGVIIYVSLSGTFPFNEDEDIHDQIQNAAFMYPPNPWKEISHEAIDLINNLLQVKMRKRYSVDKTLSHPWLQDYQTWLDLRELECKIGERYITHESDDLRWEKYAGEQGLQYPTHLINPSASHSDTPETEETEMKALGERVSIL
Calpain2 inh: blocks pig calpain II enzyme activity; inhibition, % at 16 µM; AID 1236; purified calpain II, fluorogenic peptide substrate, 30 min; hit rate 0.37% among 220,000;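 active means inhibition above about 50%, limit read from the data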
KCC2 mod: modulates chloride dependent transport by human KCC2; hit rate 2.2% among 190,000; KCC2 cells, thallium flux FluoZin-2 fluorescence; B-score of Tl+ flux slope (higher = more flux/activation; lower = inhibition) at 10 µM; AID 1456; Q9H2X9;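 active means thallium flux slope and its plate-corrected score both differing from the plate sample mean at a set confidence after two filtering rounds, in either direction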;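 further: slope of fluorescence scaled to starting intensity during 10 to 20 s after thallium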
Arbovirus anti: antivirals against arbovirus infection; arbovirus infection cell-based antiviral screen; AID 1251; inhibition, % at 10 µM; hit rate 0.37% among 200,000; in the data active means inhibition above about 30%
Large screens that a line does not name were inactive.

CSc1nnc(CCCCCCCCc2nnc(SC)o2)o1	none (no result: ROMK primary, PKD1 inh, KCC2 mod, Arbovirus anti)
N#C/C(=C\c1cc2c(cc1Br)OCO2)C(=O)NCC1CCCO1 (stereo unspecified)	none (no result: ROMK primary, PKD1 inh, Arbovirus anti)
CCOC(=O)C1C(c2ccccc2)N(C)OC1(O)C(F)(F)F (stereo unspecified)	MDM2 E3 inh 35
CN(C)C(/C=C/Nc1ccc(O)cc1)=C(C#N)C#N	none
COc1ccccc1N1CCN(S(=O)(=O)CC23CCC(CC2=O)C3(C)C)CC1 (stereo unspecified)	none (no result: ROMK primary)
COC(=O)c1ccccc1NC(=O)N1CCN(c2ccc(F)cc2)CC1	Calpain2 inh 51.3
Cn1c(O)c(N=Nc2ccc(F)cc2)c2ccccc21	none
Cc1c(/C=C/C(=O)c2ccc(C(C)C)cc2)cnn1C	none
O=C(NCCCn1ccnc1)c1cc(-c2ccc3c(c2)OCO3)on1	none (no result: ROMK primary)
CCOC(=O)c1c(NC(=O)CSc2ncn[nH]2)sc(C)c1C	Arbovirus anti 45 (no result: ROMK primary)
O=C(Nc1cccc(S(=O)(=O)N2CCCCC2)c1)C1CC(=O)N(Cc2ccco2)C1 (stereo unspecified)	none
Cn1c(N)c(C(=O)COC(=O)CC2CC3CCC2C3)c(=O)n(C)c1=O (stereo unspecified)	Calpain2 inh 92
CC(=O)Nc1cc(C(=O)OC(C(=O)c2ccccc2)c2ccccc2)ccc1C (stereo unspecified)	Calpain2 inh 66.5
CCCCCCc1cc2cc(C(=O)Nc3ccc(OC)cc3)c(=O)oc2cc1O	Arbovirus anti 46.8 (no result: ROMK primary)
CCOc1cc(-c2cc(-c3ccc(C)cc3)nc(N)c2C#N)ccc1O	none (no result: KCC2 mod)
C(=C\c1ccccc1)/CSc1nnc(-c2ccncc2)n1Cc1ccco1	KCC2 mod -5.05
CCSc1nnc(N(CCC#N)CCC#N)s1	ROMK primary -5
CC1=NN(C(N)=S)C(=O)C1N=Nc1ccccc1C (stereo unspecified)	KCC2 mod 17.7 (no result: ROMK primary)
CCCCN1C(=O)CC(C(=O)OCC)=C1C	none (no result: MDM2 E3 inh, ROMK primary, PKD1 inh, Arbovirus anti)
O=C(NC(=S)Nc1nc2c(ccc3ccccc32)s1)c1cccs1	KCC2 mod 17.5
COC(=O)[C@@H]1CC[C@H](C)[C@@H](c2ccc(C)cc2)N1C(=O)c1ccc(/C=N/O[C@@H](C)CN2CCCCc3nc(C)c(C)cc32)cc1	none (no result: MDM2 E3 inh)
COc1cc(NC(=O)c2cnc(N)s2)cc(C(=O)Nc2cccc(C(F)(F)F)c2)c1	MDM2 E3 inh 32 (no result: ROMK primary, PKD1 inh, Arbovirus anti)
Cc1[nH]n(-c2ccccc2)c(=O)c1C=Nc1cnc2ccccc2c1	none
CCN(CC)S(=O)(=O)c1ccc(Br)c(OC)c1	none (no result: KCC2 mod)
CCOCC(=O)Nc1cc(C(=O)OC)cc(C(=O)OC)c1	none
O=C(Nc1nnc(-c2ccco2)o1)c1ccc2ccccc2c1	KCC2 mod 38.5
COc1ccc(C)cc1NC(=O)C(OC(=O)CNC(=O)c1ccc(Br)cc1)c1ccccc1 (stereo unspecified)	none
CCOC(=O)C(=NCCCN(C)C)NNc1ccc(Br)cc1	none (no result: ROMK primary)
Fc1cccc2sc(Nc3nnc(-c4ccccc4)o3)nc12	ROMK primary 7 (no result: KCC2 mod)
O=C(CN1CC[n+]2c(-c3cccs3)csc21)c1ccc(-c2ccccc2)cc1	ROMK primary -5.64, Calpain2 inh 57.8, KCC2 mod 3.17
CCOC(=O)c1sc(NC(=O)/C=C/c2cnn(C)c2C)c(C(=O)OC(C)C)c1C	none (no result: KCC2 mod)
C#CC[N+]1(CC#Cc2ccccc2)CCOCC1	none (no result: MDM2 E3 inh, ROMK primary)
Cc1sc2nc(C(C)C)nc(SCC(=O)N3c4ccccc4CC3C)c2c1C (stereo unspecified)	KCC2 mod 65
COc1ccc(OC)c(-n2c(=S)[nH]c3cc(C(=O)N(C)Cc4ccccc4)ccc3c2=O)c1	none (no result: ROMK primary)
Cc1ccc(CNC(=O)CNC(=S)N(Cc2ccccc2)Cc2ccccc2F)cc1	none
COCCn1c(SCC(=O)Nc2cccc(C)n2)nnc1-c1ccco1	none
Cc1nnsc1C(=O)N1CCCC(C(=O)c2ccc(C(F)(F)F)cc2)C1 (stereo unspecified)	none (no result: KCC2 mod)
COc1ccc(Cl)cc1NC(=O)C1COc2ccccc2O1 (stereo unspecified)	Arbovirus anti 32
C/C(=C\C=C(C#N)C#N)c1cc(C#N)c(N)o1	none (no result: ROMK primary)
COc1ccc2nc(N3C(=O)/C(=C/c4ccc(Cl)cc4)NC3=S)sc2c1	KCC2 mod 53 (no result: ROMK primary)
CCCC(=O)Nc1sc2c(c1C#N)CCCC2	none
Cc1ccc(NC(=O)c2nsc(Cl)c2Cl)cc1	none (no result: ROMK primary, PKD1 inh, KCC2 mod, Arbovirus anti)
CCN(CC(O)Cn1c2ccccc2c2ccccc21)S(=O)(=O)c1ccc(F)cc1 (stereo unspecified)	Calpain2 inh 69
CC(=O)/C=C(\C)NCCNc1c(F)c(F)c(CO)c(F)c1F	none
Cc1nc2ccccc2nc1OCc1ccccc1	none (no result: ROMK primary)
COc1ccc(C(C(=O)NCc2ccccc2)N(Cc2ccco2)C(=O)c2cnccn2)cc1 (stereo unspecified)	none (no result: ROMK primary)
COc1cc(/C=C2\SC(=O)NC2=O)ccc1Oc1ccc([N+](=O)[O-])cn1	none (no result: ROMK primary, PKD1 inh, Arbovirus anti)
CN1C(C(=O)NCc2ccccc2)CC2Cn3c(nc4ccccc43)C21 (stereo unspecified)	none (no result: ROMK primary, PKD1 inh, Arbovirus anti)
O=C(O)c1cc(NN=Nc2cccc([N+](=O)[O-])c2)cc([N+](=O)[O-])c1	none (no result: PKD1 inh, Arbovirus anti)
O=C(NC(=S)Nc1ccccc1N1CCOCC1)c1cccs1	KCC2 mod 39
Cc1c(NC2=C(Cl)C(=O)N(c3ccccc3Cl)C2=O)c(=O)n(-c2ccccc2)n1C	none
CCCC(=O)N1CCN(c2ccc([N+](=O)[O-])c(NC(C)c3ccccc3)c2)CC1 (stereo unspecified)	ROMK primary -5.31, KCC2 mod -4.57
CCOc1ccc(/C=C2\SC(=S)N(C(C(=O)O)c3ccccc3)C2=O)cc1OC (stereo unspecified)	none (no result: ROMK primary, PKD1 inh, Arbovirus anti)
CCOC(=O)C(C)Sc1nc2ccccc2c(=O)n1CC (stereo unspecified)	none
Cc1ccc(S(=O)(=O)N2CCCCC2)cc1NC(=O)COC(=O)c1ccc2c(c1)OCO2	Calpain2 inh 56
Cc1ccc(-c2noc(CN(C(=O)CCCCCN3C(=O)c4ccccc4C3=O)C(C)C)n2)cc1	Calpain2 inh 54.5
Cc1cc(N2C(=O)C(O)=C(C(=O)c3ccc(C)o3)C2c2cccs2)no1 (stereo unspecified)	KCC2 mod -3 (no result: ROMK primary)
COc1cc(/C=C2/SC(=O)NC2=O)ccc1Oc1ccc([N+](=O)[O-])cc1[N+](=O)[O-]	Calpain2 inh 63 (no result: MDM2 E3 inh, ROMK primary, PKD1 inh, Arbovirus anti)
C=CCN1C(=O)/C(=C\c2ccc(Cl)cc2)N=C1SCC(=O)NCCC	none
Cc1ccc(-n2nc(C(=O)O)c(O)cc2=O)cc1	none
COc1ccc(CN(C(=O)c2oc3ccccc3c2C)C2CCS(=O)(=O)C2)cc1OC (stereo unspecified)	Arbovirus anti 87 (no result: ROMK primary, KCC2 mod)
CC(C)(C)OC(=O)N1CCC[C@H]1c1nnc(SCc2ccc(Cl)cc2)o1	none (no result: MDM2 E3 inh, ROMK primary, PKD1 inh, Arbovirus anti)
Cc1ccc2nc(N3C(=O)C(O)=C(C(=O)c4cc5ccccc5o4)C3c3cccs3)sc2c1 (stereo unspecified)	Arbovirus anti 32 (no result: ROMK primary, KCC2 mod)
CCOC(=O)c1c(C)c(C(=O)NCCCOC(C)C)c(C)n1C	none (no result: ROMK primary)
O=c1c2c(nc3c(-c4cccc(Br)c4)c[nH]n13)CCCC2	KCC2 mod 20.5 (no result: ROMK primary)
NNC(=O)c1ccc(Cn2cc(Cl)cn2)cc1	none
CC/C(=N\NC(=S)Nc1cc(C)ccc1C)c1ccc(OC(F)F)cc1	KCC2 mod 7.67

Screening data (PubChem)
